Legend:
[1] = test system: WNV; assay: WNV subgenomic replicon assay; type: cell-based, West Nile virus; conditions: for inhibition against WNV relative to DENV: 10 μM, comparison of replicon assays
[2] = test system: WNV replicon-containing cells; assay: Cell viability assay; type: cell-based, baby hamster; conditions: for cytotoxicity: 10 μM, replicon cells
[3] = test system: DENV; assay: DENV subgenomic replicon assay; type: cell-based, Dengue virus; conditions: for DENV Inhibition %: single concentration 10 μM, 3 days, BHK replicon cells; for activity against DENV relative to WNV: 10 μM, comparison of replicon assays
[4] = test system: DENV replicon-containing cells; assay: Cell viability assay; type: cell-based, baby hamster; conditions: single concentration 10 μM, 3 days, DENV replicon BHK cells
[5] = test system: HIV-1; conditions: read-out: EC50 against HIV-1; as reported previously ref 23; cited from earlier work
[6] = test system: HIV-1; assay: HIV-1 antiviral assay; type: cell-based; conditions: data not shown
[7] = molecular target: DNV3MTase (Dengue virus type 3, UniProt P27915); assay: SAM binding inhibition; parameters: species or system DENV3; conditions: 20 μM compound, 580 nM biotinylated DNV3MTase, 425 nM 3H-SAM
Sequence of DNV3MTase (P27915 2492-2753): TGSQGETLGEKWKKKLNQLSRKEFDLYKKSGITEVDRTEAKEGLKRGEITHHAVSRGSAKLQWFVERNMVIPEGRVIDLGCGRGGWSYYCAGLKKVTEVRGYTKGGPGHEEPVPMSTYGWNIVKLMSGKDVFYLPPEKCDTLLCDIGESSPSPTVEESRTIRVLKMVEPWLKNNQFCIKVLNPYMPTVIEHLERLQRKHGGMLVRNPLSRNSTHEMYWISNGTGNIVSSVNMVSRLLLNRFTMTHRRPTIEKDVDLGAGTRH
Method in brief: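 DENV3 MTase from E. coli, refolded from urea on Ni-NTA and cleaved with 3C protease, then NHS-biotinylated (13:1 biotin:protein). Test compound, SAM or sinefungin preincubated 20 min at 23°C. Then 1.65 μCi ³H-SAM, 15 min. Centrifuged; SPA counts read.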

## 3′-azidothymidine [4, AZT, reference compound]
[1]; single concentration 10 μM, 3 days, BHK replicon cells
  WNV Inhibition %: 0%
[2]; single concentration 10 μM, 3 days, WNV replicon BHK cells
  WNV Viability %: 83%
[3]
  DENV Inhibition %: 0%
[4]
  DENV Viability %: 89%

## COc1ccc2cc(-c3cnnn3[C@H]3C[C@H](n4cc(C)c(=O)[nH]c4=O)O[C@@H]3CO)ccc2c1 [10a, 1-((2R,4S,5S)-5-(Hydroxymethyl)-4-(5-(6-methoxynaphthalen-2-yl)-1H-1,2,3-triazol-1-yl)tetrahydrofuran-2-yl)-5-methylpyrimidine-2,4(1H,3H)-dione]
[5]
  EC50: 67 nM
[3]
  DENV Inhibition %: did not show any inhibition

## COc1ccc2cc(-c3cnnn3[C@H]3C[C@H](n4cc(C)c(=O)[nH]c4=O)O[C@@H]3CO[Si](C)(C)C(C)(C)C)ccc2c1 [11a]
[6]
  anti-HIV-1 activity: no appreciable anti-HIV-1 activity
[3]
  DENV Inhibition %: inhibited both viruses almost completely

## Cc1cn([C@H]2C[C@H](N3C(=O)CSC3c3ccc4[nH]ccc4c3)[C@@H](CO[Si](C)(C)C(C)(C)C)O2)c(=O)[nH]c1=O (stereo partly drawn) [13b]
[1]
  inhibition against WNV relative to DENV: substantially higher inhibition against WNV than DENV

## Cc1cn([C@H]2C[C@H](N3C(=O)CSC3c3c4ccccc4cc4ccccc34)[C@@H](CO[Si](C)(C)C(C)(C)C)O2)c(=O)[nH]c1=O (stereo partly drawn) [13c]
[1]
  inhibition against WNV relative to DENV: substantially higher inhibition against WNV than DENV

## Cc1cn([C@H]2C[C@H](NC(=O)c3c[nH]c4ccccc34)[C@@H](CO[Si](C)(C)C(C)(C)C)O2)c(=O)[nH]c1=O [15f]
[3]
  activity against DENV relative to WNV: considerably more active against DENV than WNV

## Cc1cn([C@H]2C[C@H](NC(=O)c3ccc(N4CCOCC4)cc3)[C@@H](CO[Si](C)(C)C(C)(C)C)O2)c(=O)[nH]c1=O [15h]
[3]
  activity against DENV relative to WNV: considerably more active against DENV than WNV

## Cc1cn([C@H]2C[C@H](NC(=O)Nc3ccccc3)[C@@H](CO[Si](C)(C)C(C)(C)C)O2)c(=O)[nH]c1=O [19a]
[3]
  activity against DENV relative to WNV: considerably more active against DENV than WNV

## Cc1cn([C@H]2C[C@H](NC(=O)Nc3cccc4ccccc34)[C@@H](CO[Si](C)(C)C(C)(C)C)O2)c(=O)[nH]c1=O [19b]
[3]
  activity against DENV relative to WNV: considerably more active against DENV than WNV

## Cc1cn([C@H]2C[C@H](NC(=O)NC34CC5CC(CC(C5)C3)C4)[C@@H](CO[Si](C)(C)C(C)(C)C)O2)c(=O)[nH]c1=O [19c]
[1]
  inhibition against WNV relative to DENV: substantially higher inhibition against WNV than DENV

## Cc1ccc(S(=O)(=O)NC(=O)N[C@H]2C[C@H](n3cc(C)c(=O)[nH]c3=O)O[C@@H]2CO[Si](C)(C)C(C)(C)C)cc1 [21a, N-(((2S,3S,5R)-2-(((tert-Butyldimethylsilyl)oxy)methyl)-5-(5-meth-yl-2,4-dioxo-3,4-dihydropyrimidin-1(2H)-yl)tetrahydrofuran-3-yl)-carbamoyl)-4-methylbenzenesulfonamide]
[3]
  activity against DENV relative to WNV: considerably more active against DENV than WNV

## C[S+](CC[C@H](N)C(=O)[O-])C[C@H]1O[C@@H](n2cnc3c(N)ncnc32)[C@H](O)[C@@H]1O (stereo partly drawn) [SAM, S-adenosyl-L-methionine]
[7]
  Inhibition of the [3H]-SAM-MTase complex formation: same level of reduction

## Nc1ncnc2c1ncn2[C@@H]1O[C@H](C[C@@H](N)CC[C@H](N)C(=O)O)[C@@H](O)[C@H]1O [SIN, sinefungin]
[7]
  Inhibition of the [3H]-SAM-MTase complex formation: same level of reduction

## COc1ccc2cc(-c3cnnn3[C@H]3C[C@H](n4cc(C)c(=O)[nH]c4=O)O[C@@H]3CO[Si](C(C)C)(C(C)C)C(C)C)ccc2c1 [compound 22]
[2]
  cytotoxicity: significant cytotoxicity

## COc1ccc2cc(-c3cnnn3[C@H]3C[C@H](n4cc(C)c(=O)[nH]c4=O)O[C@@H]3CO[Si](c3ccccc3)(c3ccccc3)C(C)(C)C)ccc2c1 [compound 23]
[2]
  cytotoxicity: significant cytotoxicity

## COc1ccc2cc(-c3cnnn3[C@H]3C[C@H](n4cc(C)c(=O)[nH]c4=O)O[C@@H]3COC(C)=O)ccc2c1 [compound 24, ((2S,3S,5R)-3-(5-(6-Methoxynaphthalen-2-yl)-1H-1,2,3-triazol-1-yl)-5-(5-methyl-2,4-dioxo-3,4-dihydropyrimidin-1(2H)-yl)tetrahydrofuran-2-yl)methyl acetate]
[3]
  DENV Inhibition %: did not yield appreciable antiviral activity

## COC[C@H]1O[C@@H](n2cc(C)c(=O)n(C)c2=O)C[C@@H]1n1nncc1-c1ccc2cc(OC)ccc2c1 [compound 25, 1-((2R,4S,5S)-5-(Methoxymethyl)-4-(5-(6-methoxynaphthalen-2-yl)-1H-1,2,3-triazol-1-yl)tetrahydrofuran-2-yl)-3,5-dimethylpyrimidine-2,4(1H,3H)-dione]
[3]
  DENV Inhibition %: did not yield appreciable antiviral activity

## CCOCOC[C@H]1O[C@@H](n2cc(C)c(=O)[nH]c2=O)C[C@@H]1n1nncc1-c1ccc2cc(OC)ccc2c1 [compound 26, 1-((2R,4S,5S)-5-((Ethoxymethoxy)methyl)-4-(5-(6-methoxynaphthalen-2-yl)-1H-1,2,3-triazol-1-yl)tetrahydrofuran-2-yl)-5-methylpyrimidine-2,4(1H,3H)-dione]
[3]
  DENV Inhibition %: did not yield appreciable antiviral activity

## COc1ccc2cc(-c3cnnn3[C@H]3C[C@H](n4cc(C)c(=O)[nH]c4=O)O[C@@H]3COC3CCCCO3)ccc2c1 (stereo partly drawn) [compound 27, 1-((2R,4S,5S)-4-(5-(6-Methoxynaphthalen-2-yl)-1H-1,2,3-triazol-1-yl)-5-(((tetrahydro-2H-pyran-2-yl)oxy)methyl)-tetrahydrofuran-2-yl)-5-methylpyrimidine-2,4(1H,3H)-dione]
[3]
  DENV Inhibition %: did not yield appreciable antiviral activity

Reference: PMC4465584 (Journal of medicinal chemistry, 2015)
